# Source: PubChem
# This is a sample that favours compounds with a hit; in the whole collection about 0.97% have one here.
# APOBEC3A inh = APOBEC3A ssDNA deaminase inhibitors, primary screen, selectivity assay for APOBEC3G inhibitor project, biochemical, FAM/TAMRA oligo cleavage fluorescence | inhibition, % at 20 µM | DNA dC->dU-editing enzyme APOBEC-3A (Homo sapiens), P31941 | AID 493011, 2011 | 0.41% of 330,000 active | recombinant A3A, FAM/TAMRA ssDNA deamination fluorescence;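 active = at least 40% inhibition at 20 µM here, with at most 30% in a related deaminase screen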;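 also: plate controls were A3A with DMSO for no effect and wells lacking A3A enzyme for full effect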
# Target sequence (P31941 whole entry, looked up): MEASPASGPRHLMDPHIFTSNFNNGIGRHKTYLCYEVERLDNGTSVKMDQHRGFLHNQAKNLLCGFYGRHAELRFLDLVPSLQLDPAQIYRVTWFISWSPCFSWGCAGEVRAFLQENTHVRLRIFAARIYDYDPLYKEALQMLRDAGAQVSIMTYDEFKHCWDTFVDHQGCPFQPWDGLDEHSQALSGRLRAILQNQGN
# UCH37 inh = inhibitors of human UCH37 deubiquitinase, primary screen, biochemical, Ub-AMC cleavage, fluorescence; 0.33% of 330,000 active; inhibition, % (concentration not given with the values); purified proteasome/UCH37; Ubiquitin carboxyl-terminal hydrolase isozyme L5 (Homo sapiens), Q9Y5K5;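 active = mean inhibition over replicate wells above about 20%, limit read from the data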;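 also: 0% = compound-free wells with enzyme and 100% = wells lacking proteasome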
# Target sequence (Q9Y5K5 whole entry, looked up): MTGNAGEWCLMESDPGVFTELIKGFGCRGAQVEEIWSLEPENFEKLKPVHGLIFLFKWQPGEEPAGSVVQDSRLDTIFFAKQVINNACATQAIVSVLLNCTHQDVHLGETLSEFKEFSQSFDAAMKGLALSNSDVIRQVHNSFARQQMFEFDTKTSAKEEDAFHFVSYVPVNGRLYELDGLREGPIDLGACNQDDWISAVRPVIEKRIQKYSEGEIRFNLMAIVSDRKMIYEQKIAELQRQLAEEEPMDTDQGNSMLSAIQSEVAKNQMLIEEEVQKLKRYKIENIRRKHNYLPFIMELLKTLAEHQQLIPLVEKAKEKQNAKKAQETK
#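 assay system = human UCH37 enzyme supplied as purified proteasome complex | amount = proteasome at 0.15 nM in the dispensed enzyme solution | schedule = 30 min compound-proteasome preincubation then 25 min substrate reaction, room temperature | measured by = fluorescence, ex 355 nm, em 460 nm | benchmarks = no-proteasome wells (full inhibition) and compound-free wells (no inhibition)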
# A3G deaminase = APOBEC3G DNA deaminase inhibitors, primary screen, biochemical, fluorescence, single-stranded DNA substrate, uHTS; DNA dC->dU-editing enzyme APOBEC-3G (Homo sapiens), Q9HC16; recombinant A3G, ssDNA deamination FAM/TAMRA fluorescence; inhibition, % at 20 µM; 0.28% of 330,000 active;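 active = inhibition of at least 40% at 20 µM, with no more than 30% in the related APOBEC3A deaminase screen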;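 also: plate controls were DMSO wells with A3G for no effect and wells lacking A3G enzyme for full effect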
# JMJD2C inh = inhibitors of GASC-1 histone demethylase, primary screen, biochemical, fluorescence, DELFIA europium; Lysine-specific demethylase 4C (Homo sapiens), Q9H3R0; GST-JMJD2C(1-420) H3K9me3 demethylation; inhibition, % at 2.35 µM; 0.069% of 330,000 active; AID 2099, 2009;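 active = more than half of a compound's replicate wells show inhibition beyond 50%, single wells judged on their own value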;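 also: signal counts dimethyl H3K9 product captured on neutravidin plate; 0% = median of DMSO wells and 100% = 0.3 times that DMSO median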
# A3A conf = APOBEC3A deaminase inhibitors, retest, confirmation, selectivity assay for APOBEC3G inhibitor project, biochemical, single concentration, fluorescence readout. 63% of 1,400 active. AID 493151, 2011. inhibition, % at 20 µM. recombinant A3A, ssDNA deaminase UDG fluorescence assay. shares compounds with APOBEC3A inh;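 active = inhibition reaching a set limit, 80% of the first screen's cutoff, at 20 µM in any replicate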;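 also: plate controls were DMSO wells with A3A for no effect and wells lacking A3A enzyme for full effect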
# UDG A3A counter = E. coli UDG inhibitors, confirmation, counter-screen for APOBEC3A inhibitor project, biochemical, single concentration, fluorescence, FAM/TAMRA oligo | UDG counterscreen, FAM/TAMRA uracil oligo fluorescence | AID 504714, 2011 | shares compounds with APOBEC3A inh | 1,000 tested, under 10 active | inhibition, % at 20 µM; call rule not given here
# * hit, by the source's call; ? = inconclusive; / = no result given.
SMILES,APOBEC3A inh,UCH37 inh,A3G deaminase,JMJD2C inh,A3A conf,UDG A3A counter
O=C(O)c1nsc(Cl)c1Cl,99*,1,-4,16,-1,-3
Cc1ccc(/C=C2\SC(N)=NC2=O)s1,56*,5,-2,-8,-2,-2
Cc1ccc(C)c(NC(=O)Cn2cc(C(=O)C3CC3)c3ccccc32)c1,71*,5,18,7,62*,4
CCCCc1ccc(NC(=O)Nc2c(C)n(C)n(-c3ccccc3)c2=O)cc1,62*,1,-3,25,-9,2
Nc1nonc1-n1nnc(C(=O)NN=Cc2ccccc2O)c1CN1CCCC1,/,3,/,/,/,/
CCN1C(=NCCc2ccccn2)N[C@@H](c2cccc(F)c2)C(C(=O)OC)=C1C,48*,6,5,0,63*,-2
CCOCc1cnc(C)nc1NCC(=O)c1c(C)[nH]c2ccc(OC)cc12,55*,3,21,5,80*,2
CCOc1ccc(CN2C(=O)c3ccccc3C2=O)cc1C(=O)NC1CC(C)(C)NC(C)(C)C1,45*,2,9,0,64*,-3
CC1(C)CC(N2CCCC2)=CC(=[N+]2CCCCC2)C1,51*,8,19,26,71*,5
O=C(Oc1ccc(C(=S)N2CCOCC2)cc1Br)c1cc(Cl)ccc1Cl,-5,7,-5,-6,/,/
CC(NC(=S)Nc1ccc(F)cc1)c1ccccc1 (stereo not given),88*,-1,-4,?,10,11
CC1(C)CC(N2CCN(Cc3ccccc3)CC2)=CC(=[N+]2CCCCC2)C1,32,12,15,-4,/,/
Cc1cc(C)c(C)c(S(=O)(=O)N2CCC(C(=O)Nc3ccc(S(=O)(=O)N4CCOCC4)cc3)CC2)c1C,41*,0,4,0,2,/
COn1cnnc1-c1ccccc1,47*,1,18,-1,6,/
Cn1cccc1C(=O)NN=Cc1c(Cl)cccc1Cl,/,3,/,/,/,/
Cn1c(-[n+]2c(-c3ccccc3)cc(-c3ccccc3)cc2-c2ccccc2)nc2cc([N+](=O)[O-])ccc21,46*,5,9,0,56*,0
CC(=O)OCCCCCCCCCCC[N+]1(C)CCCCC1,79*,4,20,3,73*,2
COc1ccc(C=NNc2cc(C)nc(N3CCOCC3)n2)c(OC)c1,/,-1,/,/,/,/
COCc1c(C(=O)N2CCN(Cc3nc4ccccc4s3)CC2)oc2ccccc12,63*,0,20,-6,72*,-2
O=P(O)(c1ccccc1)c1ccccc1O,-4,-1,-3,-4,/,/
COc1cc(C=N/N=C2/NC(=O)C(Cc3ccccc3)S2)ccc1O (stereo not given),/,8,/,/,/,/
O=C1CCCC2=C1C(c1ccc(Br)cc1)c1c([nH]c(=S)[nH]c1=O)N2 (stereo not given),-2,2,3,-2,/,/
CSCC[C@H](NC(=O)c1ccc(Cl)c(S(=O)(=O)N2CCCC2)c1)c1nc2ccccc2[nH]1,45*,1,11,4,54*,2
Cc1sc(NC(=O)c2ccccc2)c(C(=O)NC(C)C)c1C,-6,-228,-9,1,/,/
COc1ccc(OC)c(-c2cc(C(=O)NN=Cc3ccc(F)cc3)c3ccccc3n2)c1,/,-37,/,/,/,/
SMILES,APOBEC3A inh,UCH37 inh,A3G deaminase,JMJD2C inh,A3A conf,UDG A3A counter
O=C(CSc1nc2ccccc2c(=O)n1-c1ccccc1)NCC1CCCO1 (stereo not given),50*,0,18,18,71*,-2
CC(C)Oc1ccc(CCC(=O)NN=Cc2ccncc2)cc1,/,1,/,/,/,/
COc1ccc(CCCC(=O)Nc2cc(C)ccc2OC)cc1,60*,2,11,-2,28,/
Cn1c(CC(=O)Nc2ccccc2F)nnc1SCC(=O)N1CCOCC1,40*,-2,6,5,29,/
O=S(=O)(O)c1cc(O)c2c(O)c(N=Nc3cc(Cl)ccc3O)c(S(=O)(=O)O)cc2c1,91*,34*,22,-4,90*,3
Cc1ccc(C)c(NC(=O)CSc2c(C)n[nH]c2C)c1,-3,0,-10,0,/,/
CC(C)(C)c1ccc(NC(=O)c2ccc3c(c2)S(=O)(=O)c2ccccc2C3=O)cc1,44*,3,-8,10,-8,-2
COC(=O)c1ccc(N2NC(=O)/C(=C/c3ccc(-c4ccc(Cl)c(C(=O)O)c4)o3)C2=O)cc1,59*,12,27,-1,70*,-3
CC1(C)CC(=O)CC(=NNC(=O)COc2ccc(Cl)cc2Cl)C1,/,0,/,/,/,/
O=C(NC1CCCCC1)N1CCC(c2nc3ccc(Cl)cc3[nH]2)CC1,40*,2,-3,2,0,-1
Cc1ccc2nc3c(nc2c1C)C(O)=C3O,65*,-1,-4,2,7,8
O=C(NN=Cc1cccc(NC(=O)c2ccc(Cl)cc2)c1)c1cccc(O)c1,/,0,/,/,/,/
N=c1c2c(n(Cc3ccc(Br)cc3)c3c1CCC3)CCCC2,0,6,-8,7,/,/
CC(=NNc1nccnc1Cl)c1ccc(O)c(C)c1,/,10,/,/,/,/
Cc1ccc2nc3c(nc2c1C)CCCC3,-3,-35,-7,9,/,/
Cc1cccc(C(=O)Oc2ccc(/C=N/NC(=O)c3cc(O)cc(O)c3)cc2)c1,69*,/,24,-2,77*,2
CC(C)[N+](C)(C)CC(O)CN(c1ccccc1)c1ccccc1 (stereo not given),61*,-1,10,-4,71*,0
COc1cccc(C=NNC(=S)Nc2cccnc2)c1,/,2,/,/,/,/
CN(C)c1ccc(C=NNC(=S)NCc2ccco2)cc1,/,-103,/,/,/,/
COc1ccc(C=NNC(=O)c2snnc2C)c(OC)c1OC,/,-23,/,/,/,/
O=[N+]([O-])c1ccc(C[n+]2cccc3ccccc32)cc1,43*,2,3,-1,53*,-2
COC(C(=O)Nc1ccc(Cl)cc1C)c1ccccc1 (stereo not given),53*,-1,12,-1,12,/
Cc1nc2ccc(NC(=O)c3cc(Cl)ccn3)cc2s1,49*,1,-2,1,23,0
COc1cc(C=NNc2nncn2N)ccc1OCc1c(C)no[n+]1[O-],/,9,/,/,/,/
